In data set [1] the test system is HEK293-hACE2 cells. The conditions noted are these: 36 h.
Data set [2] deals with HEK293-hACE2 cells. The settings on record: even at a concentration of 36.27 μM; 36 h.
Data set [3] can be described thus: Chemical stability by analytical HPLC. The class given is physicochemical. The conditions noted are these: 1 mg/mL, 37 °C, 24 h. Put shortly: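 For acid stability, test peptide at 1 mg/mL in diluted HCl (pH 2), held at 37 °C for up to 24 h. Purity by analytical HPLC on a C18 column: A = acetonitrile/0.1% TFA, B = water/0.1% TFA, 65-40-0% B over 0-20-20.1 min, 1 mL/min, room temperature.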

The nature of data set [4]: Radiochemical stability in 10% FBS. The class given is in vitro ADME. The settings on record: radio-TLC, mean ± SD.
Data set [5] relates to wild-type C57BL/6 mice. Kind of data set: 68Ga-DOTA-Omi-X PET/CT, wild-type mice. The class given is in vivo, mouse. The settings on record: 3.7 MBq i.v., PET 2 h P.I.
Data set [6] in a line: Radiochemical stability in 0.01 M PBS. The class given is physicochemical. The conditions noted are these: radio-TLC, mean ± SD.
Data set [7] concerns HEK293-hACE2 cells. The class given is cell-based, human. The settings on record: 2 × 10^6 cells/mL, 0.5 mL, γ-counter, mean ± SD, three repetitions.
Data set [8] relates to K18-hACE2 mice. Kind of data set: 125I-based SPECT/CT in vivo distribution, K18-hACE2 mice. The arrangement: species or system mouse. In short, it runs like this:
(§1)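 Male mice, 4 months old, n = 5 per strain, anaesthetised with isoflurane (1.5%–2% induction, 1%–1.5% maintenance). Each got 3.28 ± 0.42 MBq of the 125I-labelled test peptide via the lateral tail vein. SPECT (35 keV, MLEM, 28 min) at 1 and 6 h post-injection, followed by CT. Manual 3D ROIs gave uptake (counts/mm3) in heart, lungs, liver and GI tract.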

The subject of data set [9] is C57BL/6 mice. Kind of data set: 125I-based SPECT/CT in vivo distribution, wild-type mice. Also on record: species or system mouse. The settings on record: WT C57BL/6 mice, i.v., by 6 h P.I. In short, it runs like this: as §1

4 molecules from paper PMC12848671 (Chemical & Biomedical Imaging, 2025) can be followed below.

Like-named read-outs stand apart in the source and are kept apart here. Ends that are not written are not given here. * marks the point of attachment. 125I = [125I]* Where only a bound is given, the exact number is not on record here.

Turning to `CC(C)C[C@H](NC(=O)[C@H](CC(C)C)NC(=O)[C@H](CCC(=O)O)NC(=O)[C@H](Cc1ccccc1)NC(=O)[C@H](CO)NC(=O)[C@H](CC(C)C)NC(=O)[C@@H](NC(=O)[C@@H](NC(=O)[C@@H](NC(=O)[C@H](CCCNC(=N)N)NC(=O)[C@H](Cc1ccc(O)cc1)NC(=O)[C@@H]1CCCN1C(=O)[C@H](CCC(N)=O)NC(=O)[C@@H](N)Cc1c[nH]cn1)C(C)C)C(C)C)C(C)C)C(=O)N[C@@H](Cc1c[nH]cn1)C(=O)O` [Omi-X], the “cell-division rate (CFDA SE)” value in data set [1] (54.410 μM (100 μg/mL)) is recorded as “slightly inhibited”; in data set [1] (low-dose 0.544 μM (1 μg/mL)), “no significant difference”; in data set [1] (medium-dose 5.441 μM (10 μg/mL)) it was “no significant difference”. Moreover, in [2], the “effect on cell cycle distribution” value is “no significant effect”. Moreover, the “chemical stability of the peptide sequence” value in data set [3] (diluted HCl (pH = 2), analytical HPLC C18) is reported as “chemically stable”; in [3] (weakly acidic environment: diluted HCl (pH = 2), analytical HPLC), > 95%.

With `CC(C)C[C@H](NC(=O)[C@H](CC(C)C)NC(=O)[C@H](CCC(=O)O)NC(=O)[C@H](Cc1ccccc1)NC(=O)[C@H](CO)NC(=O)[C@H](CC(C)C)NC(=O)[C@@H](NC(=O)[C@@H](NC(=O)[C@@H](NC(=O)[C@H](CCCNC(=N)N)NC(=O)[C@H](Cc1ccc(O)cc1)NC(=O)[C@@H]1CCCN1C(=O)[C@H](CCC(N)=O)NC(=O)[C@H](Cc1c[nH]cn1)NC(=O)CN1CCN(CC(=O)O)CCN(CC(=O)O)CCN(CC(=O)O)CC1)C(C)C)C(C)C)C(C)C)C(=O)N[C@@H](Cc1c[nH]cn1)C(=O)O` [^68Ga-DOTA-Omi-X, metal not drawn], the “radiochemical stability (4 h) in 10% FBS” value in data set [4] was found to be 94.10 ± 1.55%. Besides, the ACE2-specific targeting entry in data set [5] is listed as “did not appear to show significant ACE2-specific targeting”. Besides, the “radiochemical stability (4 h) in 0.01 M PBS” value in data set [6] was found to be 96.10 ± 0.75%.

TVCGPKKSTNLVKNK [Omi-B]: the “radioactive uptake rate in HEK293-hACE2 cells (ACE2-binding rate)” value in data set [7] is given as 15.04% ± 2.98%.

“^125I-Omi-X: 125I-labeled Omi-X for SPECT imaging (HQPY(125I)RVVVLSFELLH)”: in data set [8] (i.v. tail vein, SPECT/CT 1 h P.I.), the clearance from circulation result is “rapidly cleared from circulation”. The “excretion of unbound tracer” value in data set [8] (i.v., SPECT/CT) is recorded as “primarily excreted through the urinary system”. Besides, the organ accumulation entry in data set [8] (i.v., SPECT/CT 1 h P.I.) was “notably accumulated in the organs highly expressing ACE2, including the lung, heart, liver, and spleen”. In addition, the “uptake in RAAS-related organs” value in [9] is “greatly reduced”.
